APJ agonist: APJ receptor agonism; P35414; CHO-K1 APJ PathHunter beta-arrestin, luminescence; 0% DMSO wells, 100% apelin; activation, % at 20 µM; hit rate 0.11% among 330,000; AID 2520;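 active = activation more than six SD over the plate average, tested at 20 µM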
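Test system: CHO-K1 APJ beta-arrestin complementation cell line. Amount: cell density 1000 per well. Controls: DMSO negative, 10 nM Apelin-13 positive. Signal: luminescent beta-gal fragment complementation, chemiluminescent substrate. Read-out basis: agonist-driven arrestin binding to APJ. Timing: compound stimulation 90 min at 25 °C, detection 60 min.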
EBI2 block: antagonists of human EBI2 receptor | EBI2 beta-arrestin recruitment, luminescence, 7a,25-OHC stimulated | inhibition, % at 5 µM | hit rate 0.81% among 360,000 | AID 651636; in the data active = inhibition above about 38%;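 also: enzyme fragment complementation signal reports receptor beta-arrestin coupling in cells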
Target sequence (P32249 whole entry, looked up, the tested form may be a part): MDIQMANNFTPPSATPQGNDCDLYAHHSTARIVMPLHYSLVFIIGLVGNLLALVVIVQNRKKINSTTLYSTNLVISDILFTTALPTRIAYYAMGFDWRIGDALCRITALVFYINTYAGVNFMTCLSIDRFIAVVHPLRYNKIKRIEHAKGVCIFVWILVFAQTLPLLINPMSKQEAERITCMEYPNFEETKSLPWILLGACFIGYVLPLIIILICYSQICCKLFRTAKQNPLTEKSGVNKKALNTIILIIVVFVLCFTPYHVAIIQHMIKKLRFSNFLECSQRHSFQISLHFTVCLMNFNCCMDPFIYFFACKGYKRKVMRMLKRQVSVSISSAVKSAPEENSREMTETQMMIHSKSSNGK
FXN GAA850 act: activators of GAA850 frataxin (FXN) promoter; activation, % at 6 µM; hit rate 0.56% among 360,000; HEK293 lucGAA850 FXN promoter luciferase reporter, 24 h; percent of 10 µM SAHA response;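 active = activation above the average of all compounds screened plus 3 SD, cutoff fixed separately per campaign, cut at about 7.5% in these data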
CCR6 antag: antagonists of human CCR6 receptor; P51684; CHO-K1 CCR6 PathHunter beta-arrestin, luminescence, CCL20-stimulated; inhibition, % at 20 µM; hit rate 0.49% among 340,000; AID 493098;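 active = compounds whose inhibition of the agonist-driven luminescence signal at 20 µM reaches about 50%, limit read from the data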;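 also: cells stimulated with CCL20 at 14 nM final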
APJ antag: antagonists of human APJ apelin receptor. inhibition, % at 20 µM. CHO-K1 APJ beta-arrestin complementation, luminescence. hit rate 0.32% among 330,000;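 active = inhibition above about 40% at 20 µM, limit read from the data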;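 also: cells challenged with 10 nM apelin-13 agonist together with compound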
CXCR6 block: inhibitors of human CXCR6 receptor. O00574. CHO-K1 PathHunter CXCR6 beta-arrestin, luminescence. inhibition, % at 20 µM. hit rate 0.36% among 360,000. AID 602244; in the data active = inhibition above about 34%, passing the limit was not always enough;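 also: antagonist mode with CXCL16 agonist at 10 nM final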
Target sequence (O00574 whole entry, looked up): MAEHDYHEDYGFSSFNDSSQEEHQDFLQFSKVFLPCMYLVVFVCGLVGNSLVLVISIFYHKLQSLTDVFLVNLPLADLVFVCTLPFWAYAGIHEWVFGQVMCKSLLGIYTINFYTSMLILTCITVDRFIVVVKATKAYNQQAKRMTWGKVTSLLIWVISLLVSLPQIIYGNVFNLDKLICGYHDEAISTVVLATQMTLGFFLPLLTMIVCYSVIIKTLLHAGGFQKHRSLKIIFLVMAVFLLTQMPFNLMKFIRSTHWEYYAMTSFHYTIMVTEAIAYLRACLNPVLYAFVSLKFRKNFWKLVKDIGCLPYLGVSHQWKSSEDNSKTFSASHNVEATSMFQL
Of the large screens only hits and unclear results are named; the others gave an inactive call; ! = not active in a repeat. Sampled rows, rich in hits. Any-hit rate of the full collection: about 2%.

COc1ccc(C=NNC(=O)c2cc(C)oc2C)cc1O	none
CCNS(=O)(=O)c1ccc(CCC(=O)N2CCN(c3cccc(Cl)c3)CC2)cc1	none
O=C1NCC(Nc2ccc(Br)cc2)C(=O)N1 (centres undefined)	none (no result: APJ agonist, APJ antag)
COC(=O)c1ccccc1NCC(=O)c1ccc(OC)cc1	none
CCNC(=O)C1(C)CCCN(C(=O)c2cccnc2Oc2ccccc2)C1 (centres undefined)	none (no result: APJ agonist, CCR6 antag, APJ antag)
COc1ccc(C2=CC(=O)CC(c3ccccc3)C2)cc1 (centres undefined)	none
CC1=C(C(=O)OC2CCCCCC2)C(c2ccc(C)o2)C2=C(CCCC2=O)N1 (centres undefined)	none
CCC(C)[C@H]1CNC(=O)C(=O)N1CCc1cccc2ccccc12 (some centres undefined)	none (no result: APJ agonist, FXN GAA850 act, CCR6 antag, APJ antag)
CCCCC(CC)CO (centres undefined)	none
CC(C)n1nnnc1SCC(=O)Nc1cccc(F)c1	none
O=C1Nc2ccccc2C1=Nc1ccc(-c2nnc3n2CCCCC3)cc1	CCR6 antag 61.8!
CC(C)(C)C1CCC(=NNC(=S)NCc2ccccc2)CC1 (centres undefined)	CCR6 antag 52
CC(C)NC(=O)C1C(c2ccc(C(F)(F)F)cc2)=Nc2ccccc2N1C(=O)c1cc2ccccc2[nH]1 (centres undefined)	none (no result: APJ agonist, FXN GAA850 act, CCR6 antag, APJ antag, CXCR6 block)
CCC(C)[C@H]1CNC(=S)N1CCc1cccc2ccccc12 (some centres undefined)	EBI2 block 45.8
CCCCCCCCCCCCCCCCn1cc[n+](C)c1	CCR6 antag 56.6!
COc1cc(/C=N/NC(=S)NC2CC3CC2C2C=CCC32)ccc1O (centres undefined)	EBI2 block 45.1
O=C(N/N=C/c1cc([N+](=O)[O-])ccc1O)C12CC3CC(CC(C3)C1)C2	EBI2 block 79, CCR6 antag 71
CCOC(=O)c1c(NC(=O)c2ccn(CC)n2)sc2c1CCC2	none
O=C(C(Br)=Cc1ccccc1)c1ccccc1	EBI2 block 69, CCR6 antag 69, CXCR6 block 48 (no result: APJ agonist, APJ antag)
C[C@@H](C(=O)NCCc1c[nH]c2ccccc12)[C@@H]1C[C@@]1(C)[C@@H](NC(=O)OCc1ccccc1)c1ccccc1	EBI2 block 75
CC(=Cc1ccccc1)C(=O)c1ccccc1	none (no result: APJ agonist, CCR6 antag, APJ antag)
COc1ccc(S(=O)(=O)N2CCN(c3ccc(F)cc3)CC2)cc1C(=O)N1CCOCC1	none
Cn1cccc1C(C#N)c1cccc(F)c1C#N (centres undefined)	CCR6 antag 55
COc1ccc(NC(=O)CN2CCN(S(=O)(=O)c3ccc(Cl)cc3)CC2)cc1Cl	EBI2 block 37.8
Cc1cc(C(=O)N/N=C/c2cc([N+](=O)[O-])ccc2O)c2ccccc2n1	EBI2 block 49
Cc1nc(NNC(=O)c2ccc([N+](=O)[O-])cc2)cc(-c2ccccc2)n1	CCR6 antag 58
COC(=O)C1=C(C)NC2=C(C(=O)CC(c3cccs3)C2)C1c1ccsc1 (centres undefined)	CCR6 antag 58.1 (no result: APJ agonist, APJ antag)
Cc1nc2ccc(NC(=O)c3cc([N+](=O)[O-])cc([N+](=O)[O-])c3Cl)cc2s1	CCR6 antag 96.9 (no result: APJ agonist, APJ antag)
CCN(CC)C(=O)c1cccc(-c2csc(C(O)c3cccc(Cl)c3)n2)c1 (centres undefined)	none (no result: APJ agonist, CCR6 antag, APJ antag)
Cc1cc(C)c(S(=O)(=O)Nc2ccc3c4c(cccc24)CC3)c(C)c1	EBI2 block 45.7
Oc1ccc(C[C@H]2CNC(=S)N2CC2CCCN2C[C@H](Cc2ccc(O)cc2)N2C[C@H](Cc3ccccc3)N(CC3CCCCC3)C2=S)cc1 (some centres undefined)	none (no result: APJ agonist, APJ antag)
CCN(CC(=O)NCc1ccc(Cl)cc1)C(=O)c1cnc(Cl)c(Cl)c1	none
Cc1cc(C)c(NC(=O)COC(=O)c2cccc3c2C(=O)c2ccccc2C3=O)c(C)c1	none
CCC(CC)C(=O)N(C)c1c(C)nc2c(OCc3ccc(C#N)cc3)cccn12	none (no result: APJ agonist, CCR6 antag, APJ antag)
CC1=NOC(=O)/C1=C\c1ccc(-c2ccc(Cl)c(C(=O)O)c2)o1	none
CS(=O)(=O)c1ccc(-n2nnc3ccccc32)c([N+](=O)[O-])c1	none
COc1cc(OC)c(-c2c3cc(O)c(=O)cc-3oc3cc(O)c(O)cc23)cc1OC	CCR6 antag 64
O=[N+]([O-])c1cc([N+](=O)[O-])c2nonc2c1Nc1ccccc1O	none
CNc1c2cccc(C)c2nc2c(C(=O)NCCN(C)C)cccc12	none (no result: APJ agonist, APJ antag)
CC1CCCN(c2c([N+](=O)[O-])c(=O)oc3ccccc23)C1 (centres undefined)	none
O=[N+]([O-])c1ccc(Sc2ncccn2)c([N+](=O)[O-])c1	none
Cc1cccc(N2CCN(C(=O)c3cc4cc(F)ccc4[nH]3)CC2)c1C	EBI2 block 91.7
COc1cc(S(=O)(=O)NC2CCCC2)ccc1-n1cnnn1	none
CCCCn1nnnc1C1(C)CCC(=O)N1Cc1ccc(OC)cc1 (centres undefined)	none (no result: APJ agonist, FXN GAA850 act, CCR6 antag, APJ antag)
O=C(O)c1ccccc1NS(=O)(=O)c1ccc(NNC(=S)Nc2ccc(OC(F)F)cc2)c([N+](=O)[O-])c1	CCR6 antag 52.7, CXCR6 block 35.3 (no result: APJ agonist, APJ antag)
CN(C)c1ccc(/C=N/N=C2/NC(=O)/C(=C/c3ccc([N+](=O)[O-])cc3)S2)cc1	CCR6 antag 53
Cc1ccc(C(=O)COC(=O)CCC(=O)Nc2cc(Cl)ccc2Cl)cc1[N+](=O)[O-]	CCR6 antag 62
COc1ccc(CC2=CC(=O)c3ccccc3C2=O)cc1	CXCR6 block 41
COc1ccc(OCC(=O)Nc2ccc(S(=O)(=O)N3CCOCC3)cc2)cc1	none
O=C(c1ccco1)N1CCN(S(=O)(=O)c2ccc(Cl)cc2)CC1	none
O=C(Nc1cccc(Cl)c1N1CCCCC1)c1ccc2c(c1)OCCO2	none
CC(=O)c1cccc(NC(=O)C2Cc3c(-c4cccc(C(N)=O)c4)ccnc3O2)c1 (centres undefined)	none (no result: APJ agonist, CCR6 antag, APJ antag)
Cc1ccc(-n2nc(C)c3c(C)c(CCC(=O)Nc4ccc(CN5CCCC5)cc4)c(C)nc32)cc1	CCR6 antag 52
COc1ccc(NC(=O)/C(Cl)=C(/Cl)S(=O)(=O)Cc2ccc(C)cc2)cn1	EBI2 block 70.2, CCR6 antag 57.5, CXCR6 block 48.4 (no result: APJ agonist, APJ antag)
NNc1ncnc2scc(-c3ccc(Cl)cc3)c12	APJ antag 46.2
CCN(CC)c1ccc(Nc2nc(N3CCOCC3)c3ccccc3n2)cc1	EBI2 block 44.8
O=[N+]([O-])c1ccc(NN=Cc2ccc(O)cc2O)nc1	CCR6 antag 63 (no result: APJ agonist, APJ antag)
CCCN1/C(=C2/SC(=S)N(CC)C2=O)C=Cc2ccccc21	CCR6 antag 54.4
NNc1nc(-c2ccccc2)cs1	CCR6 antag 59.4
COCCNC(=O)CN1C(=O)CC(C)(C)S(=O)(=O)c2ccccc21	FXN GAA850 act 13
CN(C)c1c([N+](=O)[O-])cc(N2C(=O)C=CC2=O)cc1[N+](=O)[O-]	CXCR6 block 75.1 (no result: APJ agonist, CCR6 antag, APJ antag)
CN(C(=O)CN1C(=O)C2C3CC(C(Br)C3Br)C2C1=O)C1CCCCC1 (centres undefined)	none

Bioassay records from PubChem BioAssay.
